Measurements as given in ChEMBL document CHEMBL3352038, “Discovery of cytotoxic dolastatin 10 analogues with N-terminal modifications” (J Med Chem, 2014).
Non-standard residues stand in square brackets, D forms with d. Residues, ends and D or L forms follow the SMILES beside them. *: point of attachment. Dolaproine = CO[C@@H]([C@@H]1CCCN1)[C@@H](C)C(=O)O; Dil = CC[C@H](C)[C@H](NC)[C@@H](CC(=O)O)OC; Doe = c1ccc(C[C@H](N*)c2nccs2)cc1; X1 = C[C@@H](N*)[C@@H](O)c1ccccc1; NMeV = CN[C@H](C(=O)O)C(C)C; NMeA = CN[C@@H](C)C(=O)O; NMeAib = CNC(C)(C)C(=O)O; Ac5c = NC1(C(=O)O)CCCC1; Ac3c = NC1(C(=O)O)CC1; Aib = CC(C)(N)C(=O)O; Sar = CNCC(=O)O

Columns and labels:
[1] = system: BT-474; assay: Cytotoxicity against human BT474 cells assessed as cell viability incubated fore 4 days by MTS assay; type: functional; conditions: BT-474, 96 h
In short: (§1)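 Cells seeded at low density in 96-well plates, dosed next day with 3-fold serial dilutions at 10 concentrations in duplicate. Incubated 4 days at 37C/5% CO2. Viability read by MTS reagent (1.5 h), absorbance at 490 nm. Four-parameter logistic fit. Reported as arithmetic mean GI50 (nM) with standard deviation over n individual runs, each run a duplicate readout.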

[2] = system: MDA-MB-361; assay: Cytotoxicity against human MDA-MB-361 cells assessed as cell viability incubated fore 4 days by MTS assay; type: functional; conditions: MDA-MB-361, 96 h; in short: as §1
[3] = system: NCI-N87; assay: Cytotoxicity against human NCI-N87 cells assessed as cell viability incubated fore 4 days by MTS assay; type: functional; conditions: NCI-N87, 96 h; in short: as §1
[4] = AUCt in Han Wistar rat at 20 ug/kg, iv by LC-MS/MS analysis; type: ADME, organism-based; conditions: plasma, 0.02 mg/kg
In short: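 Male Wistar Han rats (n = 3) received a single IV dose of 20 µg/kg. Serum/plasma concentrations were measured by LC-MS/MS. AUCt was taken from time zero to the last measurable concentration. Values are reported as mean ±.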

[5] = Volume of distribution at steady state in Han Wistar rat at 20 ug/kg, iv by LC-MS/MS analysis; type: ADME, organism-based; conditions: in vivo, 0.02 mg/kg, read-out: Vdss
In short: (§2)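 Male Wistar Han rats (n = 3), single IV dose of 20 µg/kg. Plasma levels by LC-MS/MS. Cmax, Tmax, AUCt (zero to last measurable concentration), systemic serum clearance, Vss and terminal t1/2 given as mean ± spread.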

[6] = Half life in Han Wistar rat at 20 ug/kg, iv by LC-MS/MS analysis; type: ADME, organism-based; conditions: in vivo, 0.02 mg/kg; in short: as §2
[7] = Clearance in Han Wistar rat at 20 ug/kg, iv by LC-MS/MS analysis; type: ADME, organism-based; conditions: in vivo, 0.02 mg/kg; in short: as §2
[8] = Fraction unbound in monkey plasma at 0.1 uM; type: ADME, cell-free, Macaca mulatta; conditions: rhesus monkey
In short: (§3)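 Plasma protein binding measured at 0.1 uM in monkey, rat and human plasma. Reported as fraction unbound.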

[9] = Fraction unbound in rat plasma at 0.1 uM; type: ADME, cell-free; in short: as §3
[10] = Fraction unbound in human plasma at 0.1 uM; type: ADME, cell-free; in short: as §3
[11] = Drug recovery in Han Wistar rat urine at 36 ug/kg, iv bolus dose; type: ADME, organism-based; conditions: 0.036 mg/kg, read-out: Drug recovery
In short: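 Single IV bolus of 36 µg/kg. Fraction of dose recovered in urine (Wistar Han rats, n = 3) and in bile (Sprague-Dawley rats, n = 3).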

[12] = Drug recovery in Han Wistar rat bile at 36 ug/kg, iv bolus dose; type: ADME, organism-based; conditions: 0.036 mg/kg, read-out: Drug recovery
[13] = Drug metabolism in human liver S9 fraction assessed as formation of NADPH-dependent oxidative metabolites; type: ADME, subcellular
[14] = Drug metabolism in rat liver S9 fraction assessed as formation of NADPH-dependent oxidative metabolites; type: ADME, subcellular
[15] = Drug metabolism in monkey liver S9 fraction assessed as formation of NADPH-dependent oxidative metabolites; type: ADME, subcellular, Macaca mulatta; conditions: rhesus monkey
[16] = Drug metabolism in human liver S9 fraction assessed as formation of amide hydrolysis products; type: ADME, subcellular
[17] = Drug metabolism in rat liver S9 fraction assessed as formation of amide hydrolysis products; type: ADME, subcellular
[18] = Drug metabolism in monkey liver S9 fraction assessed as formation of amide hydrolysis products; type: ADME, subcellular, Macaca mulatta; conditions: rhesus monkey
[19] = Drug metabolism in human liver S9 fraction assessed as formation of glucuronide conjugates; type: ADME, subcellular
[20] = Drug metabolism in rat liver S9 fraction assessed as formation of glucuronide conjugates; type: ADME, subcellular
[21] = Drug metabolism in monkey liver S9 fraction assessed as formation of glucuronide conjugates; type: ADME, subcellular, Macaca mulatta; conditions: rhesus monkey
[22] = molecular target: Cytochrome P450 3A4 (Homo sapiens, UniProt P08684); assay: Drug metabolism assessed as human recombinant CYP3A4-mediated hydroxylation occurring on N-terminus; type: ADME; conditions: recombinant enzyme
[23] = Apparent intrinsic clearance in human liver microsomes at 1 uM; type: ADME; conditions: read-out: CLH(app)
In short: (§4)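 Apparent intrinsic clearance measured at 1 μM substrate in human liver microsomes (μl/min/mg) and in human hepatocytes (μl/min/million cells).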

[24] = system: Hepatocyte; assay: Apparent intrinsic clearance in human liver hepatocytes at 1 uM; type: ADME, cell-based; in short: as §4
[25] = Cmax in Han Wistar rat at 20 ug/kg, iv by LC-MS/MS analysis; type: ADME, organism-based; design: dose 20 ug/kg, route intravenous; conditions: in vivo, 0.02 mg/kg; in short: as §2
[26] = Tmax in Han Wistar rat at 20 ug/kg, iv by LC-MS/MS analysis; type: ADME, organism-based; conditions: in vivo, 0.02 mg/kg; in short: as §2

Chain of Cytochrome P450 3A4 (P08684 whole entry): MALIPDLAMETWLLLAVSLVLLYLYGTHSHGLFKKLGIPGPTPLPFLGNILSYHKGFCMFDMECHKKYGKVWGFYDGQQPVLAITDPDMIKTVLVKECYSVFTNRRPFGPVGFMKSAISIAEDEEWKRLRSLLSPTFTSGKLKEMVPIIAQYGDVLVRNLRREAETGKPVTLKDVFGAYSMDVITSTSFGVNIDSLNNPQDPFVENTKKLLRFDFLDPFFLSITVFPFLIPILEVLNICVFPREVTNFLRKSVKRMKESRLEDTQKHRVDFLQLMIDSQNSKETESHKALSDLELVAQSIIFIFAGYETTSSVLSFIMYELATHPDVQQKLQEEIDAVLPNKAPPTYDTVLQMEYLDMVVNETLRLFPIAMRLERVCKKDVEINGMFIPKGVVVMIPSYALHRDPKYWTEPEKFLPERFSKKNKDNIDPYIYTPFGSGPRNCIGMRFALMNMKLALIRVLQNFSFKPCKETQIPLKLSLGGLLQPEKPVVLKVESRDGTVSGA

CC[C@H](C)[C@@H]([C@@H](CC(=O)N1CCC[C@H]1[C@H](OC)[C@@H](C)C(=O)N[C@@H](Cc1ccccc1)c1nccs1)OC)N(C)C(=O)[C@@H](NC(=O)[C@]1(C)CCCCN1)C(C)C
GI50 [1]: 0.16 nM | GI50 [2]: 0.2 nM | GI50 [3]: 0.25 nM

CC[C@H](C)[C@@H]([C@@H](CC(=O)N1CCC[C@H]1[C@H](OC)[C@@H](C)C(=O)N[C@@H](Cc1ccccc1)c1nccs1)OC)N(C)C(=O)[C@@H](NC(=O)C(C)(C)CN)C(C)C
GI50 [1]: 0.25 nM | GI50 [2]: 0.81 nM | GI50 [3]: 1.4 nM

CC[C@H](C)[C@@H]([C@@H](CC(=O)N1CCC[C@H]1[C@H](OC)[C@@H](C)C(=O)N[C@@H](Cc1ccccc1)c1nccs1)OC)N(C)C(=O)[C@@H](NC(=O)C(C)(C)NC)C(C)C (H-[NMeAib]V[Dil][Dolaproine]-Doe)
GI50 [1]: 0.045 nM | GI50 [2]: 0.076 nM | GI50 [3]: 0.12 nM

CC[C@H](C)[C@@H]([C@@H](CC(=O)N1CCC[C@H]1[C@H](OC)[C@@H](C)C(=O)N[C@@H](Cc1ccccc1)c1nccs1)OC)N(C)C(=O)[C@@H](NC(=O)C1(N)CC1)C(C)C (H-[Ac3c]V[Dil][Dolaproine]-Doe)
GI50 [1]: 2.9 nM | GI50 [2]: 5.6 nM | GI50 [3]: 6.4 nM

CC[C@H](C)[C@@H]([C@@H](CC(=O)N1CCC[C@H]1[C@H](OC)[C@@H](C)C(=O)N[C@@H](Cc1ccccc1)c1nccs1)OC)N(C)C(=O)[C@@H](NC(=O)[C@H](C)NC)C(C)C (H-[NMeA]V[Dil][Dolaproine]-Doe)
GI50 [1]: 0.23 nM | GI50 [2]: 0.25 nM | GI50 [3]: 0.42 nM

CC[C@H](C)[C@@H]([C@@H](CC(=O)N1CCC[C@H]1[C@H](OC)[C@@H](C)C(=O)N[C@@H](Cc1ccccc1)c1nccs1)OC)N(C)C(=O)[C@@H](NC(=O)C(C)(C)CNC)C(C)C
GI50 [1]: 0.25 nM | GI50 [2]: 0.41 nM | GI50 [3]: 1.1 nM

CC[C@H](C)[C@@H]([C@@H](CC(=O)N1CCC[C@H]1[C@H](OC)[C@@H](C)C(=O)N[C@@H](Cc1ccccc1)c1nccs1)OC)N(C)C(=O)[C@@H](NC(=O)[C@@]1(F)CCNC1)C(C)C
GI50 [1]: 0.29 nM | GI50 [2]: 0.6 nM | GI50 [3]: 1.1 nM

CC[C@H](C)[C@@H]([C@@H](CC(=O)N1CCC[C@H]1[C@H](OC)[C@@H](C)C(=O)N[C@@H](Cc1ccccc1)c1nccs1)OC)N(C)C(=O)[C@@H](NC(=O)C(C)(C)N)C(C)C (H-[Aib]V[Dil][Dolaproine]-Doe)
AUC(0-t) [4]: 4.51 ng·h/mL | Vd [5]: 14.7 L/kg | half-life [6]: 5.85 h | clearance [7]: 70 mL/min/kg | fraction unbound at 0.1 µM [8]: 0.24 | fraction unbound at 0.1 µM [9]: 0.1 | fraction unbound at 0.1 µM [10]: 0.07 | dose excreted [11]: 8% | dose excreted [12]: 4% | Drug metabolism [13]: metabolite_detected | Drug metabolism [14]: metabolite_detected | Drug metabolism [15]: metabolite_detected | Drug metabolism [16]: metabolite_notdetected | Drug metabolism [17]: metabolite_notdetected | Drug metabolism [18]: metabolite_notdetected | Drug metabolism [19]: metabolite_notdetected | Drug metabolism [20]: metabolite_notdetected | Drug metabolism [21]: metabolite_notdetected | Drug metabolism [22]: metabolite_detected | GI50 [1]: 0.26 nM | GI50 [2]: 0.19 nM | GI50 [3]: 0.27 nM | microsomal CLint at 1 µM [23]: 84 µL/min/mg | CLH(app) [24]: 21 µL/min/mg | Cmax [25]: 19.4 ng/mL | Tmax [26]: 8.4 min

CC[C@H](C)[C@@H]([C@@H](CC(=O)N1CCC[C@H]1[C@H](OC)[C@@H](C)C(=O)N[C@@H](Cc1ccccc1)c1nccs1)OC)N(C)C(=O)[C@@H](NC(=O)CNC)C(C)C (H-[Sar]V[Dil][Dolaproine]-Doe)
GI50 [1]: 0.49 nM | GI50 [2]: 0.69 nM | GI50 [3]: 1.2 nM

CC[C@H](C)[C@@H]([C@@H](CC(=O)N1CCC[C@H]1[C@H](OC)[C@@H](C)C(=O)N[C@@H](Cc1ccccc1)c1nccs1)OC)N(C)C(=O)[C@@H](NC(=O)[C@@]1(C)CCCCN1)C(C)C
GI50 [1]: 0.35 nM | GI50 [2]: 0.4 nM | GI50 [3]: 0.52 nM

CC[C@H](C)[C@@H]([C@@H](CC(=O)N1CCC[C@H]1[C@H](OC)[C@@H](C)C(=O)N[C@@H](Cc1ccccc1)c1nccs1)OC)N(C)C(=O)[C@@H](NC(=O)C1(N)CCCC1)C(C)C (H-[Ac5c]V[Dil][Dolaproine]-Doe)
GI50 [1]: 0.28 nM | GI50 [2]: 0.35 nM | GI50 [3]: 0.33 nM

CC[C@H](C)[C@@H]([C@@H](CC(=O)N1CCC[C@H]1[C@H](OC)[C@@H](C)C(=O)N[C@@H](Cc1ccccc1)c1nccs1)OC)N(C)C(=O)[C@@H](NC(=O)[C@@H](NC)C(C)C)C(C)C (H-[NMeV]V[Dil][Dolaproine]-Doe)
GI50 [1]: 0.12 nM | GI50 [2]: 0.09 nM | GI50 [3]: 0.3 nM | microsomal CLint at 1 µM [23]: 48 µL/min/mg | CLH(app) [24]: 11 µL/min/mg

CC[C@H](C)[C@@H]([C@@H](CC(=O)N1CCC[C@H]1[C@H](OC)[C@@H](C)C(=O)N[C@@H](Cc1ccccc1)c1nccs1)OC)N(C)C(=O)[C@@H](NC(=O)[C@@]1(C)CCCN1)C(C)C
GI50 [1]: 0.11 nM | GI50 [2]: 0.21 nM | GI50 [3]: 0.36 nM

CC[C@H](C)[C@@H]([C@@H](CC(=O)N1CCC[C@H]1[C@H](OC)[C@@H](C)C(=O)N[C@@H](Cc1ccccc1)c1nccs1)OC)N(C)C(=O)[C@@H](NC(=O)[C@]1(C)CCCN1)C(C)C
GI50 [1]: 0.14 nM | GI50 [2]: 0.2 nM | GI50 [3]: 0.15 nM

CC[C@H](C)[C@@H]([C@@H](CC(=O)N1CCC[C@H]1[C@H](OC)[C@@H](C)C(=O)N[C@H](C)[C@@H](O)c1ccccc1)OC)N(C)C(=O)[C@@H](NC(=O)[C@@H](NC)C(C)C)C(C)C (H-[NMeV]V[Dil][Dolaproine]-X1)
GI50 [1]: 0.22 nM | GI50 [2]: 0.49 nM | GI50 [3]: 0.54 nM | microsomal CLint at 1 µM [23]: 24 µL/min/mg | CLH(app) [24]: 3 µL/min/mg

CC[C@H](C)[C@@H]([C@@H](CC(=O)N1CCC[C@H]1[C@H](OC)[C@@H](C)C(=O)N[C@@H](Cc1ccccc1)c1nccs1)OC)N(C)C(=O)[C@@H](NC(=O)[C@]1(F)CCNC1)C(C)C
GI50 [1]: 0.16 nM | GI50 [2]: 0.25 nM | GI50 [3]: 0.59 nM

CC[C@H](C)[C@@H]([C@@H](CC(=O)N1CCC[C@H]1[C@H](OC)[C@@H](C)C(=O)N[C@@H](Cc1ccccc1)c1nccs1)OC)N(C)C(=O)[C@@H](NC(=O)[C@@H](N)C(C)C)C(C)C (H-VV[Dil][Dolaproine]-Doe)
GI50 [1]: 5.3 nM | GI50 [2]: 9 nM | GI50 [3]: 10 nM
